In ChEMBL document CHEMBL1275280, “Synthesis, structural elucidation and DNA-dependant protein kinase and antiplatelet studies of 2-amino-[5, 6, 7, 8-mono and 7, 8-di-substituted]-1,3-benzoxazines” (Eur J Med Chem, 2010):
Activity calls are given as the source filed them. No cut-off for these calls is given here.

Experiments:
Platelet = assay: Inhibition of collagen-induced platelet aggregation in human venous blood by optical method based aggregometry; format: functional, tissue-based
[1] = Inhibition of DNA-dependent protein kinase at 4 uM
Procedure, shortened: (§1)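 Compound in DMSO was added in place of water, at final concentrations of 1.6–4.0. The reaction was stopped with termination buffer and captured on a biotin membrane. After washing, scintillation counts gave percent inhibition relative to the full-reaction positive control (n = 3).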

[2] = Inhibition of DNA-dependent protein kinase at 1.6 uM; procedure, shortened: as §1
[3] = Inhibition of DNA-dependent protein kinase at 2 uM; procedure, shortened: as §1

Row | Structure (SMILES) | IC50 (Platelet) [µM] | also measured
1 | O=c1nc(N2CCOCC2)oc2ccc(OCc3ccccc3)cc12 | ≥ 100 | 
2 | CN1CCN(CCOc2ccc3c(=O)nc(N4CCOCC4)oc3c2)CC1 |  | inhibition [1]: Active
3 | Cc1c(O)ccc2c(=O)nc(C3CCNCC3)oc12 | ≥ 90 | 
4 | O=c1nc(N2CCOCC2)oc2ccc(OCCCl)cc12 | 87 | 
5 | Cc1c(OCCN2CCN(C)CC2)ccc2c(=O)nc(N3CCOCC3)oc12 |  | inhibition [1]: Active
6 | O=c1nc(N2CCOCC2)oc2cc(OCc3ccncc3)ccc12 | 45 | 
7 | O=c1nc(N2CCOCC2)oc2ccc(OCc3cccnc3)cc12 | ≥ 90 | 
8 | O=c1nc(N2CCOCC2)oc2cccc(OCCCl)c12 | ≥ 100 | 
9 | CC(C)c1cccc2c(=O)nc(N3CCOCC3)oc12 | 70 | 
10 | Cc1c(OCc2ccncc2)ccc2c(=O)nc(N3CCOCC3)oc12 | 4 | inhibition [3]: Active
11 | O=c1nc(N2CCOCC2)oc2c(-c3ccccc3)cccc12 |  | inhibition [3]: Active
12 | O=c1nc(N2CCOCC2)oc2ccc(OCCBr)cc12 | 83 | 
13 | CN1CCN(CCOc2cccc3oc(N4CCOCC4)nc(=O)c23)CC1 | ≥ 100 | inhibition [1]: inactive
14 | CN1CCN(CCOc2cccc3c(=O)nc(N4CCOCC4)oc23)CC1 | 80 | inhibition [1]: Active
15 | CN1CCN(CCOc2ccc3oc(N4CCOCC4)nc(=O)c3c2)CC1 | ≥ 86 | inhibition [1]: inactive
16 | Cc1c(OCCN2CCN(C)CC2)ccc2c(=O)nc(N3CCCCC3)oc12 | 36 | 

More lines, main results first:

Row | IC50 (Platelet) [µM] | Structure (SMILES) | also measured
17 | 75 | O=c1nc(N2CCOCC2)oc2cc(OCc3ccccn3)ccc12 | 
18 | ≥ 100 | O=c1nc(N2CCOCC2)oc2cccc(OCc3ccccc3)c12 | 
19 | 70 | O=c1nc(N2CCOCC2)oc2c(OCCBr)cccc12 | 
20 | 61 | Cc1c(OCCBr)ccc2c(=O)nc(N3CCCCC3)oc12 | 
21 | 22 | O=c1nc(N2CCOCC2)oc2c(OCc3cccnc3)cccc12 | 
22 | ≥ 100 | O=c1nc(N2CCOCC2)oc2cccc(OCc3cccnc3)c12 | 
23 | 80 | O=c1nc(N2CCOCC2)oc2cc(F)ccc12 | 
24 | 70 | O=c1nc(N2CCOCC2)oc2c(OCc3ccncc3)cccc12 | 
25 | 36 | Cc1c(OCCCl)ccc2c(=O)nc(N3CCOCC3)oc12 | 
26 | 47 | Cc1c(OCCN2CCN(C)CC2)ccc2c(=O)nc(N3CCSCC3)oc12 | 
27 | 70 | O=c1nc(N2CCOCC2)oc2cc(OCc3cccnc3)ccc12 | 
28 | 75 | Cc1c(OCCBr)ccc2c(=O)nc(N3CCSCC3)oc12 | 
29 | ≥ 100 | Cc1c(O)ccc2c(=O)nc(N3CCSCC3)oc12 | 
30 | 2 | Cc1c(OCc2cccnc2)ccc2c(=O)nc(N3CCOCC3)oc12 | inhibition [1]: Active
31 | 34 | Cc1c(OCc2ccccn2)ccc2c(=O)nc(N3CCOCC3)oc12 | inhibition [2]: Active
32 | 53 | O=c1nc(N2CCOCC2)oc2c(OCc3ccccc3)cccc12 | 
33 | 60 | O=c1nc(N2CCOCC2)oc2c(OCCCl)cccc12 | 
34 | 85 | CCOc1ccc2c(=O)nc(N3CCOCC3)oc2c1 | 
